In ChEMBL document CHEMBL5154785, “Hypothesis-Driven, Structure-Based Design in Photopharmacology: The Case of eDHFR Inhibitors” (J Med Chem, 2022):
≈ marks a conversion by molar mass, not a printed value. Calls of active or inactive are those of the source. No cut-off for these calls is given here.

Assays:
[1] = Inhibition of Escherichia coli DHFR irradiated with 390 nm light preincubated with NADPH for 3 mins followed by compound addition for 7 mins by colorimetric assay
Procedure, shortened: (§1)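 In-house E. coli DHFR expressed in BL21(DE3) and Ni-NTA purified. Enzyme (~20 ng) preincubated with 60 μM NADPH, then with inhibitor at 10^-5 to 10^-12 M final, 1% DMSO. Dark samples heat-adapted to the trans isomer; irradiated samples brought to PSS at 100 μM for 15–45 min. Reaction started with 15 μM dihydrofolate, A340 followed every 5 s for 300 s at 25 °C. Triplicates; activity taken relative to a DMSO control; IC50 from nonlinear regression.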

[2] = Inhibition of Escherichia coli DHFR preincubated with NADPH for 3 mins followed by compound addition for 7 mins under dark condition by colorimetric assay; procedure, shortened: as §1
Escherichia coli [3] = assay: Antibacterial activity against Escherichia coli CS1562 assessed as reduction in bacterial growth under dark condition measured after 24 hrs by plate reader method; assay type: functional
Procedure, shortened: (§2)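 E. coli CS1562 grown overnight at 37 °C in LB with tetracycline (10 μg/mL), then diluted to 0.002 OD600. Compound serial dilutions made in DMSO and diluted 25-fold in LB. Irradiated set exposed to 355 nm for 30 min before adding cells; dark set not irradiated. Triplicates grown overnight at 37 °C with OD600 read every 10 min, background-corrected to t=0.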

Escherichia coli [4] = assay: Antibacterial activity against Escherichia coli CS1562 assessed as reduction in bacterial growth irradiated with 355 nm light measured after 24 hrs by plate reader method; assay type: functional; conditions: CS1562, light or radiation study; procedure, shortened: as §2
Escherichia coli [5] = assay: Antibacterial activity against Escherichia coli CS1562 assessed as reduction in bacterial growth at 20 uM irradiated with 355 nm light measured after 24 hrs by plate reader method; assay type: functional, organism-based; procedure, shortened: as §2
Escherichia coli [6] = assay: Antibacterial activity against Escherichia coli CS1562 assessed as reduction in bacterial growth at 20 uM measured after 24 hrs under dark condition by plate reader method; assay type: functional, organism-based; procedure, shortened: as §2
[7] = Half life of compound; assay type: physicochemical
Procedure, shortened: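 Metastable-isomer thermal relaxation tracked as recovery of the π–π* band under stirring, at 25 °C in DMSO or eDHFR assay buffer, or at 37 °C in 10 mM Tris-HCl pH 7.0. Fitted to a first-order exponential.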

Row | Compound | IC50 [1] [µM] | IC50 [2] [µM] | MIC (Escherichia coli [3]) [µM] | MIC (Escherichia coli [4]) [µM] | other results
1 | COC(C)(C#Cc1cnc(N)nc1N)c1ccc(/N=N/c2cccc(C(=O)O)c2)cc1 (stereo not given) | – | – | – | – | Activity (Escherichia coli [5]): Active; Activity (Escherichia coli [6]): Active
2 | Nc1ncc(/N=N/c2ccccc2)c(N)n1 | > 10 | > 10 | – | – | half-life [7]: 10 s
3 | COc1ccc(/N=N/c2ccc(COc3c(OC)cc(Cc4cnc(N)nc4N)cc3OC)cc2)cc1 | – | – | 20 (≈ 10 µg/mL) | 10 (≈ 5.01 µg/mL) | –

Continued, in another order:

Row | IC50 [1] [µM] | IC50 [2] [µM] | MIC (Escherichia coli [3]) [µM] | MIC (Escherichia coli [4]) [µM] | Compound | other results
4 | > 10 | > 10 | – | – | Nc1ncc(-c2ccc(/N=N/c3ccccc3)cc2)c(N)n1 | –
5 | – | – | 10 (≈ 5.42 µg/mL) | 5 (≈ 2.71 µg/mL) | COc1cc(Cc2cnc(N)nc2N)cc(OC)c1OCc1cc(F)c(/N=N/c2c(F)cccc2F)c(F)c1 | –
6 | – | – | > 80 | 10 (≈ 6.08 µg/mL) | COc1cc(Cc2cnc(N)nc2N)cc(OC)c1OCc1cc(Cl)c(/N=N/c2c(Cl)cccc2Cl)c(Cl)c1 | –
7 | > 10 | > 10 | – | – | Nc1ncc(C#Cc2ccc(/N=N/c3ccccc3)cc2)c(N)n1 | –
